Experimental data of several laboratories.
Compare with care: the assays were run in different laboratories.
Target: Histamine H1 receptor (HRH1, Homo sapiens, UniProt P35367)

| Compound | effect on | technique | concentration | endpoint | result |
| --- | --- | --- | --- | --- | --- |
| CN1CCC(=C2c3ccccc3CCc3cccnc32)CC1 | binding | – | – | koff | 0.000147 s⁻¹ |
| C[C@H](NC(=O)Nc1cc2[nH]ncc2c(CO)n1)c1ccccn1 | cell-free assay | – | 10 µM | inhibition | 4.18% |
| CN(C)CCOC1c2ccccc2C=Cc2ccccc21 | binding | – | – | kon | 833000 M⁻¹ s⁻¹ |
| CN1CCN(CCCOc2ccc(=O)n(-c3ccc(Cl)c(Cl)c3)n2)CC1 | ligand displacement | – | 1 µM | inhibition | 40.7% |
| CN(C)CCOC1c2ccccc2CCc2ccccc21 | binding | – | – | kon | 1.1e+06 M⁻¹ s⁻¹ |
| Ic1cccc2cnccc12 | ligand displacement | radioligand | 10 µM | inhibition | 0% |
| O=C(c1ccc(F)cc1)N(Cc1ccccc1)C1CCCCC1 | cell-free assay | – | 10 µM | inhibition | 23% |
| O=C1N=C(N2CCCCN2)S/C1=C\c1ccc(F)cc1O | ligand displacement | radioligand | 10 µM | inhibition | < 10% |
| CCN(Cc1ccccc1C(F)(F)F)C(=O)C1CCN(S(=O)(=O)c2ccc3[nH]ncc3c2)CC1 | ligand displacement | radioligand | 10 µM | inhibition | 26% |
| N#Cc1cc(Cn2c(N3CCCC3)nc3ccccc32)ccc1F | ligand displacement | – | 10 µM | inhibition | 73% |
| CCN(CC)c1ccc(C2Nc3ccc(C(=O)c4ccccc4)cc3NC3=C2C(=O)CC(C)(C)C3)cc1 (centres unmarked) | ligand displacement | radioligand | 10 µM | inhibition | 40% |
| CN1CCN(C2c3ccccc3CCc3ccccc32)CC1 | binding | – | – | koff | 0.002 s⁻¹ |
| CCCNc1nc2ccccc2n1Cc1ccc(Cl)cc1 | ligand displacement | – | 10 µM | inhibition | 97.8% |
| COc1ccc(-n2nc(OCCCN3CCCCC3)ccc2=O)cc1 | ligand displacement | – | 1 µM | inhibition | 16.7% |
| CN1CCC(C2c3ccccc3C=Cc3ccccc32)CC1 | binding | – | – | koff | 0.00035 s⁻¹ |
| CC(C)(C)OC(=O)N1CCCC1CNC1CCC(c2cc(F)ccc2F)(S(=O)(=O)c2ccc(Cl)cc2)CC1 (centres unmarked) | cell-free assay | – | 10 µM | inhibition | 25.6% |
| Oc1cccc(Nc2nc(-c3ccc(F)cc3F)cs2)c1 | cell-free assay | – | 10 µM | inhibition | -19.9% |
